Data reported in ChEMBL document CHEMBL3352508, “Discovery and early clinical development of 2-{6-[2-(3,5-dichloro-4-pyridyl)acetyl]-2,3-dimethoxyphenoxy}-N-propylacetamide (LEO 29102), a soft-drug inhibitor of phosphodiesterase 4 for topical treatment of atopic dermatitis” (J Med Chem, 2014).
pIC50: −log10 of the molar value. Values after ≈ are worked out from the molar mass of the structure shown.

Legend:
[1] = target: 3',5'-cyclic-AMP phosphodiesterase 4D (Homo sapiens, UniProt Q08499); assay: Inhibition of human recombinant PDE4D after 1 hr by SPA in presence of radioactively labeled cAMP
In short: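 Recombinant human PDE4D (NM_006203) incubated 1 h with test compound up to 10 μM, 1 × 10⁻⁵ M cAMP and 0.021 MBq radiolabelled cAMP tracer. Substrate cleavage read by binding of AMP product to SPA beads. IC₅₀ is the molar concentration giving 50% inhibition of cleavage relative to controls, reported as a range.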

PBMC = assay: Inhibition of LPS-induced TNFalpha release in human PBMC preincubated for 30 mins before LPS stimulation measured after 18 hrs by TR-FRET assay; format: functional, cell-based
In short: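 PBMCs isolated from buffy coats (blood diluted 1:1 with saline, Lymphoprep). Supernatant TNF-α measured by TR-FRET (665/620 nm). IC₅₀ taken from inhibition curves, with LPS-stimulated and unstimulated wells as controls.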

[2] = target: Phosphodiesterase 1 (Homo sapiens) (UniProt P54750+Q01064+Q14123); assay: Inhibition of PDE1 (unknown origin) at 1 uM; format: protein assay
[3] = target: cGMP-dependent 3',5'-cyclic phosphodiesterase (Homo sapiens) (UniProt O00408); assay: Inhibition of PDE2 (unknown origin) at 1 uM
[4] = target: Phosphodiesterase 3 (Homo sapiens) (UniProt Q14432+Q13370); assay: Inhibition of PDE3 (unknown origin) at 1 uM; format: protein assay
[5] = target: High affinity cGMP-specific 3',5'-cyclic phosphodiesterase 9A (Homo sapiens) (UniProt O76083); assay: Inhibition of PDE9 (unknown origin) at 1 uM
[6] = target: cGMP-specific 3',5'-cyclic phosphodiesterase (Homo sapiens) (UniProt O76074); assay: Inhibition of PDE5 (unknown origin) at 1 uM
[7] = target: High affinity 3',5'-cyclic-AMP phosphodiesterase 7A (Homo sapiens) (UniProt Q13946); assay: Inhibition of PDE7 (unknown origin) at 1 uM
[8] = target: Phosphodiesterase 8 (Homo sapiens) (UniProt O95263+O60658); assay: Inhibition of PDE8 (unknown origin) at 1 uM; format: protein assay
[9] = target: cAMP and cAMP-inhibited cGMP 3',5'-cyclic phosphodiesterase 10A (Homo sapiens) (UniProt Q9Y233); assay: Inhibition of PDE10 (unknown origin) at 1 uM
[10] = target: Dual 3',5'-cyclic-AMP and -GMP phosphodiesterase 11A (Homo sapiens) (UniProt Q9HCR9); assay: Inhibition of PDE11 (unknown origin) at 1 uM
Mus musculus = assay: Antiinflammatory activity in topical allergic contact dermatitis mouse model assessed as inhibition of TNFalpha in tissue at 0.003 mg administered topically; format: functional
[11] = Genotoxicity in p53 competent human TK6 cells after 24 hrs by GreenScreen HC assay; format: toxicity, cell-based; settings: tk6, 24 h
[12] = Solubility of the compound in 0.067 M phosphate buffer at pH 7.4; format: physicochemical
In short: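 Compound shaken in 0.067 M phosphate buffer, pH 7.4, for 24 h at room temperature; after centrifugation, supernatant concentration determined by HPLC.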

[13] = Solubility of the compound in 20 % hydroxypropyl-beta-cyclodextrin in water after 1 hr at room temperature; format: physicochemical
In short: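 Compound shaken in the vehicle for 1 h at room temperature, centrifuged, and the supernatant concentration determined by HPLC.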

[14] = Solubility of the compound in medium chain triglyceride; format: physicochemical
In short: (§1)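 Compound shaken in each vehicle for 24 h at room temperature, centrifuged, and the supernatant concentration determined by HPLC.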

[15] = Solubility of the compound in propylene glycol; format: physicochemical; in short: as §1

Sequence of 3',5'-cyclic-AMP phosphodiesterase 4D (Q08499 whole entry): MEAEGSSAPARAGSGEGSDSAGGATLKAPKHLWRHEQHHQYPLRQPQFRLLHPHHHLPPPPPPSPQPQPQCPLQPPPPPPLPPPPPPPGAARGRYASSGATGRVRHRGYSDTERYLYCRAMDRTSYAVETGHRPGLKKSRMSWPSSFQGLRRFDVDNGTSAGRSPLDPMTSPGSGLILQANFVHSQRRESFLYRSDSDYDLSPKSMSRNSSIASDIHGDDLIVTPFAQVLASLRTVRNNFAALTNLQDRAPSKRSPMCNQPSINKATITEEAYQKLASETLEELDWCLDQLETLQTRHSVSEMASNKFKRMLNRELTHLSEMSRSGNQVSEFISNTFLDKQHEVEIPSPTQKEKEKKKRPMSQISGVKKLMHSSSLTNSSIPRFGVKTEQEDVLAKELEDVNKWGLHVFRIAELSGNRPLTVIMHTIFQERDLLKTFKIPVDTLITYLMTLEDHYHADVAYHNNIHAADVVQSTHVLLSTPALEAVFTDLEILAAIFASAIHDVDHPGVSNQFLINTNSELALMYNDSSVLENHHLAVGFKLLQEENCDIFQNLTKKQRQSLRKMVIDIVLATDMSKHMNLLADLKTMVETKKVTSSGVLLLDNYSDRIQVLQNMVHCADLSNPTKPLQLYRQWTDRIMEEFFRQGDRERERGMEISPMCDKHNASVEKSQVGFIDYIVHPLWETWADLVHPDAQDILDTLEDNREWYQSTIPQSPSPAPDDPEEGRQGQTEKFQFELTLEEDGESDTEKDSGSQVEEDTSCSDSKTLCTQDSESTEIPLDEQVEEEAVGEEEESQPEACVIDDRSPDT
Sequence of High affinity 3',5'-cyclic-AMP phosphodiesterase 7A (Homo sapiens) (Q13946 whole entry): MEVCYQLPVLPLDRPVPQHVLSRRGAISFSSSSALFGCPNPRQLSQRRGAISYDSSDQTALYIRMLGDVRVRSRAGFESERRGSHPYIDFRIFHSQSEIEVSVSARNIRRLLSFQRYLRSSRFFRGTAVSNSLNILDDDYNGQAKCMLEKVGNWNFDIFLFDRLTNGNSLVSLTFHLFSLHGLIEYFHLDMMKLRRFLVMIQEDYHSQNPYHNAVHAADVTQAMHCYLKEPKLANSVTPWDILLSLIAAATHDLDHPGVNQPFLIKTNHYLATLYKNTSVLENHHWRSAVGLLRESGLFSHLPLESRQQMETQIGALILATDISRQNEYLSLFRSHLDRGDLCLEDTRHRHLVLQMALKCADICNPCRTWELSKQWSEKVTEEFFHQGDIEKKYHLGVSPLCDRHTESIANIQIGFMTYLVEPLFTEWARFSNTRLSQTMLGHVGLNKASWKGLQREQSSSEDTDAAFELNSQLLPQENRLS
Sequence of High affinity cGMP-specific 3',5'-cyclic phosphodiesterase 9A (Homo sapiens) (O76083 whole entry): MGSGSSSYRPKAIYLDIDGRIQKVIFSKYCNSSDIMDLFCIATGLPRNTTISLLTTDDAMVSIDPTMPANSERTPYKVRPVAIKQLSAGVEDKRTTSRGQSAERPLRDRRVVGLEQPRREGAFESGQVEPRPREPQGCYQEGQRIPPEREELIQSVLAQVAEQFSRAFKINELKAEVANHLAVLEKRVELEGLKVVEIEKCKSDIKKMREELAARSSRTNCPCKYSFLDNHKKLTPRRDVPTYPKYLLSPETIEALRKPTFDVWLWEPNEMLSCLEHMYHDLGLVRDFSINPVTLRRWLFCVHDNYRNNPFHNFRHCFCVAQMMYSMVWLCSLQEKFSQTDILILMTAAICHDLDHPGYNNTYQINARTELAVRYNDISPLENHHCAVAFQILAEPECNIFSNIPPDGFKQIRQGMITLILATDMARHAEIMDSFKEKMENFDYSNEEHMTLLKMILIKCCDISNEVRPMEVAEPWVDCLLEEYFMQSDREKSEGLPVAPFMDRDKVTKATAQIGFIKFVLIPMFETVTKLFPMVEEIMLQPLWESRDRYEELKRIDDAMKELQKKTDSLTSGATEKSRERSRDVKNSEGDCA
Sequence of cGMP-dependent 3',5'-cyclic phosphodiesterase (Homo sapiens) (O00408 whole entry): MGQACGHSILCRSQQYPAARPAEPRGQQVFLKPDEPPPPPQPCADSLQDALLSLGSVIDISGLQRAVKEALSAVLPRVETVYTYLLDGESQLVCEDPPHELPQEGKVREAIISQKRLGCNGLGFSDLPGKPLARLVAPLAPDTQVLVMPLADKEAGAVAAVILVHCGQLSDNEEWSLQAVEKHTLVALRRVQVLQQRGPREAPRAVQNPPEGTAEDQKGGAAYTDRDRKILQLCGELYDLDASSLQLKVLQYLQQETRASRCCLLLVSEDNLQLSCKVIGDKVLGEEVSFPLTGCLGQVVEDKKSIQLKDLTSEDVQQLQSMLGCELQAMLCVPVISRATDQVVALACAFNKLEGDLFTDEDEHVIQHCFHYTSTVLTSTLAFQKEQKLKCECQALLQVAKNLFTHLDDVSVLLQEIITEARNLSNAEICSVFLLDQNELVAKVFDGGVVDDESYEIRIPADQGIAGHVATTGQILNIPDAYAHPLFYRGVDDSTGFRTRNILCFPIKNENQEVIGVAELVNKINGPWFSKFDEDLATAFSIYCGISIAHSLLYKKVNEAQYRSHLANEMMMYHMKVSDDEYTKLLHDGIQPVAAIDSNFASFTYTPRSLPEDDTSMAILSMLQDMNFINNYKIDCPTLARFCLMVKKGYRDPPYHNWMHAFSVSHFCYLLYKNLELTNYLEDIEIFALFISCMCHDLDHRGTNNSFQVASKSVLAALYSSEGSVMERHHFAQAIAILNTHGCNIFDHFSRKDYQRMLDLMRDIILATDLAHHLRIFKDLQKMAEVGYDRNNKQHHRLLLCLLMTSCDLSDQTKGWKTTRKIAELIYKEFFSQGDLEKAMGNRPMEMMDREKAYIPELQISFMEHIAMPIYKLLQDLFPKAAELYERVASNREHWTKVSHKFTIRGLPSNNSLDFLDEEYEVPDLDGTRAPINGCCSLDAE
Sequence of Phosphodiesterase 8 (Homo sapiens) (O60658 whole entry, looked up): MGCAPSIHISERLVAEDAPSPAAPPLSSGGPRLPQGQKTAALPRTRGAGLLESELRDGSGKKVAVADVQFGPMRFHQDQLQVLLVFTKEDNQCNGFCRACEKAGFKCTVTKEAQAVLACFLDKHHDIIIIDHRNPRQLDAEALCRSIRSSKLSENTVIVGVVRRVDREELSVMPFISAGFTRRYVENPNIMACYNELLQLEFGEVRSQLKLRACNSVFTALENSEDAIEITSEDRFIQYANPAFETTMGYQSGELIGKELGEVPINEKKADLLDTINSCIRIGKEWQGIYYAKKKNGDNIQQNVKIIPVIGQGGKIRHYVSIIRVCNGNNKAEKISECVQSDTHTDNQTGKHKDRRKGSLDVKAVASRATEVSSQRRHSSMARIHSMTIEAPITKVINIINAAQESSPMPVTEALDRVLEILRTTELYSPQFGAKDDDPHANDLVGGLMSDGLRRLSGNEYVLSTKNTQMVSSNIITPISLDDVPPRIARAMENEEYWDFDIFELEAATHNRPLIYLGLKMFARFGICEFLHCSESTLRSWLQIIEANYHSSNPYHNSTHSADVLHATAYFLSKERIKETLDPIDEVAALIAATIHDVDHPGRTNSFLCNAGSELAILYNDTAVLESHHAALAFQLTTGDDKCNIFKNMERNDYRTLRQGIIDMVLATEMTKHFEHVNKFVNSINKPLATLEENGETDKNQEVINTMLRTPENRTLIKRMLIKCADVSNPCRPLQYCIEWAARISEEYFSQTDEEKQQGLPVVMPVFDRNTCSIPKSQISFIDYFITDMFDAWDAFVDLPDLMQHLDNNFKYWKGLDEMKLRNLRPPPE
Sequence of Phosphodiesterase 8 (Homo sapiens) (O95263 whole entry, looked up): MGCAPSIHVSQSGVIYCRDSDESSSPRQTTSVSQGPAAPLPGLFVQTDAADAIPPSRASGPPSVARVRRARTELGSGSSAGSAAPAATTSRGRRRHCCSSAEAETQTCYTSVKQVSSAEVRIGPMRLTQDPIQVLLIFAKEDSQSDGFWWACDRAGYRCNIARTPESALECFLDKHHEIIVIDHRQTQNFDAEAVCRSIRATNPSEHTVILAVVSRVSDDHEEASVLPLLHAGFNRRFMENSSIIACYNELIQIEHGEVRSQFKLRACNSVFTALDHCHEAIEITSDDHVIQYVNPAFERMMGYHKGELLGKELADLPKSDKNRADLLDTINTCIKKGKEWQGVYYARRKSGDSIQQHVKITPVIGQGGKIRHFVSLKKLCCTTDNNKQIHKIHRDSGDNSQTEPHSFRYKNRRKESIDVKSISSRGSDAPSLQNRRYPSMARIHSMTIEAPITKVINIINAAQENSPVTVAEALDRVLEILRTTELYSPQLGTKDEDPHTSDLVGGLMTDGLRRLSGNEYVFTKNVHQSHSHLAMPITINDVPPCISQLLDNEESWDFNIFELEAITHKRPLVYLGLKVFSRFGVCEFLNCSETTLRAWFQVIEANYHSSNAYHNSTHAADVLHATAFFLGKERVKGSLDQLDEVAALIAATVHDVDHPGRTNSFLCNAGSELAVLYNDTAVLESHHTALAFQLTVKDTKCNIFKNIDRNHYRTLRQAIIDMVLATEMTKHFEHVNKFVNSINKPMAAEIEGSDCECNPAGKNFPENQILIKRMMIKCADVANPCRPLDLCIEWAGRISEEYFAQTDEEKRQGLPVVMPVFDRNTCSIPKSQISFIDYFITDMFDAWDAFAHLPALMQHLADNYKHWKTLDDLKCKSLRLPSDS

Row | Structure (SMILES) | pIC50 [1] | pIC50 (PBMC) | further results
1 | COc1ccc(C(=O)Cc2c(Cl)cncc2Cl)c(OCC(N)=O)c1OC | 7.70 | 7.26 | 
2 | COc1ccc(C(=O)Cc2c(Cl)cncc2Cl)c(OCC(=O)O)c1OC | 5.42 | < 5.00 | inhibition [2]: < 10%; inhibition [3]: < 10%; inhibition [4]: < 10%; inhibition [5]: < 10%; inhibition [6]: < 10%; inhibition [7]: < 10%; inhibition [8]: < 10%; inhibition [9]: < 10%; inhibition [10]: < 10%
3 | CCCCC(=O)O[C@]1(C(=O)CO)[C@@H](C)C[C@H]2[C@@H]3CCC4=CC(=O)C=C[C@]4(C)[C@@]3(F)[C@@H](O)C[C@@]21C [BETAMETHASONE VALERATE] |  |  | inhibition (INH) (Mus musculus): 75%
4 | COc1ccc(C(=O)Cc2c(Cl)cncc2Cl)c(OC)c1OC | 6.96 | 6.36 | 
5 | COc1ccc(C(=O)Cc2c(Cl)cncc2Cl)c(OCC(=O)NCCO)c1OC | 7.77 | 7.66 | Activity [11]: Toxic
6 | COc1ccc(C(=O)Cc2c(Cl)cncc2Cl)c(OCCc2ccccc2)c1OC | 7.82 | 7.59 | 
7 | COc1ccc(C(=O)Cc2c(Cl)cncc2Cl)c(OC)c1OCC1CC1 | 6.67 | 6.25 | 
8 | COc1ccc(C(=O)Cc2c(Cl)cncc2Cl)c(OCCc2ccc(C(=O)O)cc2)c1OC | 7.77 | 6.87 | 
9 | COc1ccc(C(=O)Cc2c(Cl)cncc2Cl)c(OCc2ccccc2)c1OC | 7.20 | 6.80 | 
10 | COc1ccc(C(=O)Nc2c(Cl)cncc2Cl)cc1OC1CCCC1 [PICLAMILAST] |  |  | solubility [12]: 1 µg/mL (≈ 2.62 µM); solubility at 1 h [13]: 190 µg/mL (≈ 498 µM); solubility [14]: 2000 µg/mL (≈ 5250 µM); solubility [15]: 3300 µg/mL (≈ 8660 µM)
11 | COc1ccc(C(=O)Nc2c(Cl)cncc2Cl)cc1OC | 7.77 | 7.72 | 
12 | COc1ccc(C(=O)Cc2c(Cl)cncc2Cl)cc1OC | 7.89 | 7.96 | 
13 | COc1ccc(C(=O)Nc2c(Cl)cncc2Cl)c(OC)c1OC | 5.42 | < 5.30 | 
